# Published values of several laboratories.
# Target: Dual specificity protein kinase CLK2 (CLK2, Homo sapiens, UniProt P49760)
# Technique: competition with immobilised ligand
Structure (SMILES),assay,conditions,remaining binding
COc1ccc2c(c1)O[C@H](c1ccc(OC)c(OC)c1)C[C@@H]2NC(=O)C1(c2ccc3c(c2)OC(F)(F)O3)CC1,cell-free assay,1 µM,95%
COc1cnc(Nc2cccc(S(N)(=O)=O)c2)nc1N1CCN(c2ccccc2)CC1,binding,1 µM,99%
O=C(c1ccc(Nc2ncc(Cl)c(-c3cc4ccccc4s3)n2)cc1)N1CCC(N2CCCC2)CC1,binding,1 µM,6.7%
COc1ncc2cc3ccccc3nc2c1C#N,cell-free assay,5 µM,76%
O=C(NCCCN1CCOCC1)c1ccc(Nc2ncc(Cl)c(-c3ccc(Cl)s3)n2)cc1,binding,1 µM,5.7%
Cc1cc(C)c(-n2ccn3nc(-c4cccnc4)cc23)cc1NC(=O)c1cc(C#N)cc(S(F)(F)(F)(F)F)c1,cell-free assay,0.1 µM,91%
CN(CCCC(F)(F)F)c1nccc(-c2cnn3ncccc23)n1,binding,1 µM,47%
O=C(Nc1c[nH]nc1C(=O)NC1CCNCC1)c1cc(F)cc(F)c1,binding,1 µM,100%
C[C@@]1(Cc2ccc(C#N)cc2)C(=O)N(c2cc(Cl)cc(Cl)c2)c2ncc(C(=O)NC3(c4nc(C5CCC5)no4)CC3)n21,cell-free assay,1 µM,100%
C=CC(=O)N1CCC(C(=O)NCC(=O)N2CCN(c3nc(-c4cnc(N)nc4C(F)F)nc(N4CCOCC4)n3)CC2)CC1,binding,1 µM,91%
CC(=O)C1=C(C)N(c2cccc(C(F)(F)F)c2)C(=O)N[C@@H]1c1ccc(C#N)nc1,cell-free assay,1 µM,100%
COc1cnc(Nc2cccc(S(N)(=O)=O)c2)nc1N1CCN(c2ccccc2)C(=O)C1,binding,1 µM,76%
O=C(c1ccc(Nc2nccc(-c3cc4ccccc4s3)n2)cc1)N1CCC(N2CCCC2)CC1,binding,1 µM,39%
c1cncc(-c2cccc(Nc3nccc(NC4CCCCC4)n3)c2)c1,binding,10 µM,15%
